Measurements taken from ChEMBL document CHEMBL4364301 (Eur J Med Chem, 2019).

What was measured:
Assay type in all cases: functional
CWR22R = experiment: Antiproliferative activity against human 22Rv1 cells assessed as reduction in cell growth incubated for 96 hrs by propidium iodide based 2D monolayer assay; details: 22Rv1, 96 h
Outline: (§1)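 After 24 h recovery, compound in medium or medium alone (control wells) was added at 10 half-log concentrations from 0.0032 to 100 µM, in triplicate, with at most 0.3% DMSO. After 96 h, wells were PBS-washed, stained with 7 µg/ml PI and 0.1% Triton X-100, and fluorescence read at 530/620 nm. IC50 came from a 4-parameter fit, geometric mean.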

LNCaP = experiment: Antiproliferative activity against human LNCAP cells assessed as reduction in cell growth incubated for 96 hrs by propidium iodide based 2D monolayer assay; outline: as §1
VCaP = experiment: Antiproliferative activity against human VCaP cells assessed as reduction in cell growth incubated for 96 hrs by propidium iodide based 2D monolayer assay
Outline: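 VCaP cells in RPMI 1640 with 10% FCS at 37 °C, 5% CO2, seeded 4,000–20,000 cells/well and left 24 h before dosing. Compounds from DMSO stocks were diluted in half-log steps in medium, 10 concentrations 0.0032–100 μM, triplicate wells, max 0.3% DMSO. After 96 h, cells were washed, stained with 7 μg/ml propidium iodide plus 0.1% Triton X-100 for 1–2 h at room temperature, and fluorescence read at ex 530/em 620 nm.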

DU-145 = experiment: Antiproliferative activity against human DU145 cells assessed as reduction in cell growth incubated for 96 hrs by propidium iodide based 2D monolayer assay; details: DU-145, 96 h; outline: as §1

Row | SMILES | IC50 (CWR22R) [µM] | IC50 (LNCaP) [µM] | IC50 (VCaP) [µM] | IC50 (DU-145) [µM]
1 | CC(O)(CS(=O)(=O)c1cccc(OC(F)(F)F)c1)C(=O)Nc1ccc(S(F)(F)(F)(F)F)cc1 (racemic) | 22.4 | 21.7 | 23.7 | 26.5
2 | CC(O)(CS(=O)(=O)c1cccc(OC(F)(F)F)c1)C(=O)Nc1cccc(S(F)(F)(F)(F)F)c1 (racemic) | 20.1 | 15.1 | 20.2 | 31.5
